Test: Toxicity liver stage against HepG2, at 10uM
Type: cell-based
Design: test concentration 10 uM, cell line HepG2-A16-CD81EGFP
Conditions: human, HepG2-A16-CD81EGFP cells; read-out: INHIBITION
Summary of the method: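 Uninfected HepG2-A16-CD81EGFP cells, 3 × 10^3 per well, 1536-well, plated on prespotted compound at 10 μM final, parasite-free screening media added to match infected plates; puromycin 10 μM positive, DMSO 0.5% negative; run in parallel with 48 h PbLuc assay at 37 °C, 5% CO2; viability by CellTiter-Glo luminescence, normalized to controls.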

c1c2c(nn1CC1CC1)C(CNC1CCOCC1)OCC2 (stereo not given)
cytotoxicity at 10 µM: 7.43%

COCC1CCCN(C(=O)c2ccccc2NCc2cccnc2)C1 (stereo not given)
cytotoxicity at 10 µM: 8.47%

O=C(c1cc(-n2cccn2)ccn1)N1CCOc2ncccc21
cytotoxicity at 10 µM: -0.554%

CN1CCCc2cc(CNC(=O)c3cccnc3O)ccc21
cytotoxicity at 10 µM: -1.68%

COCCN(CC(C)C)C(=O)c1cccc(Nc2cnccn2)c1
cytotoxicity at 10 µM: -9.59%

CCCNC(=O)c1ncn2c1CN(CC(C)C)S(=O)(=O)c1ccccc1-2
cytotoxicity at 10 µM: -72%

COCCC(=O)N1CCCC(CCC(=O)NCc2ccccc2F)C1 (stereo not given)
cytotoxicity at 10 µM: 11%

CCN1CCCC1Cn1ccc2c(OC)c(OC)ccc2c1=O (stereo not given)
cytotoxicity at 10 µM: -2.78%

COCCNC(=O)N1CCCC(COc2ccccc2)C1 (stereo not given)
cytotoxicity at 10 µM: 0.186%

Cn1ccc(C(=O)NC2CCC23CCN(Cc2cnn(C)c2)CC3)c1 (stereo not given)
cytotoxicity at 10 µM: -146%

O=C(CN1CCCC1=O)N1CCC(O)(Cn2ccc3ccncc32)CC1
cytotoxicity at 10 µM: -5.55%

COc1c(F)cc(-c2cccc3c2OC(CN)C3)cc1F (stereo not given)
cytotoxicity at 10 µM: -53.7%

Cc1ccc(C(C(=O)NCc2n[nH]c(N)n2)N(C)C)cc1 (stereo not given)
cytotoxicity at 10 µM: 0.529%

CC(C)n1[nH]c(=O)c2c1NC(=O)CC2c1cccc(OC(F)F)c1 (stereo not given)
cytotoxicity at 10 µM: 16%

c1cnc(N2CCC(OCCN3CCCCC3)C2)nc1 (stereo not given)
cytotoxicity at 10 µM: -47.3%

CCN1CCC2(CC1)CC(NC(=O)N(C)C)c1cc(C)ccc12 (stereo not given)
cytotoxicity at 10 µM: -13.1%

CCOc1ccc2nc(CN3CCOC(CN)C3)ccc2c1 (stereo not given)
cytotoxicity at 10 µM: -3.54%

O=C(O)c1ccc(CN2CCCC(Cc3ccn[nH]3)C2)cc1 (stereo not given)
cytotoxicity at 10 µM: -6.08%

O=C(NC1CCCC1)[C@@H]1C[C@@H]2CCN(Cc3ccoc3)C[C@H]2O1
cytotoxicity at 10 µM: -110%

Cc1cccc(N(CCC(N)=O)C(=O)c2ccnc(C)n2)c1
cytotoxicity at 10 µM: -8.47%

COc1ccc(OC2CCN(C(=O)[C@@H](N)Cc3c[nH]cn3)CC2)cc1
cytotoxicity at 10 µM: 0.653%

N#Cc1c(Cl)nsc1NCCN1CCOCC1
cytotoxicity at 10 µM: 9.64%

c1cnc2c(c1)cc([C@@H]1CCCO1)n2CCN1CCCCC1
cytotoxicity at 10 µM: -25.9%

CCN(C(=O)COc1nc(Cc2ccc(F)cc2)no1)C1CC1
cytotoxicity at 10 µM: 5.09%

COc1ccc(-n2nc(C3CC3)nc2CCn2cnnn2)cc1
cytotoxicity at 10 µM: -2.88%

CCS(=O)(=O)N1CCc2c(cccc2NC(=O)NCCO)C1
cytotoxicity at 10 µM: -7.47%

CC1CN(C)c2ccccc2CN1CCn1cncn1 (stereo not given)
cytotoxicity at 10 µM: -12.7%

O=C1N(Cc2ccccc2)C[C@H]2CN(Cc3ccccc3Cl)CCN12
cytotoxicity at 10 µM: 2.23%

O=C1CN(C(=O)C2CN(c3ccc(F)cc3)CCO2)CCN1 (stereo not given)
cytotoxicity at 10 µM: 3.04%

Cc1ccc2cccc(Oc3nc(C)c(C(=O)O)s3)c2n1
cytotoxicity at 10 µM: 6.39%

COCCCN1CCC(NC(=O)C(C)C)CC1
cytotoxicity at 10 µM: -11.9%

Cn1nccc1CCC(=O)N1CCOC(c2cnccn2)C1 (stereo not given)
cytotoxicity at 10 µM: -25.9%

CCN1CCN(C[C@@H]2CN(Cc3cnc(C(C)C)nc3)C[C@@H]2CO)CC1
cytotoxicity at 10 µM: -6.79%

O=C(c1ccc(-c2ccoc2)nc1)N1CCCN(C2CCCCC2)CC1
cytotoxicity at 10 µM: 7.69%

O=C1CCC(C(=O)Nc2ccc(=O)n(Cc3ccccc3Cl)c2)N1 (stereo not given)
cytotoxicity at 10 µM: -1.36%

CCn1ccnc1CN(C)CC1CCCN1c1cccnn1 (stereo not given)
cytotoxicity at 10 µM: -0.0722%

COCCCN(CCOC)C(=O)Nc1ccccc1Br
cytotoxicity at 10 µM: 5.86%

Cc1nn(C)c(C)c1C1COCCN1C(=O)c1cc(F)ccc1F (stereo not given)
cytotoxicity at 10 µM: 3.38%

CCN1CCCC(CNC(=O)C2(c3cc(C)cc(C)c3)CCC2)C1 (stereo not given)
cytotoxicity at 10 µM: -10.7%

NC(=O)C1CN(Cc2c[nH]cn2)CCN(C2CCOCC2)C1 (stereo not given)
cytotoxicity at 10 µM: 3.83%

COc1c(C(=O)NCc2cnn(C)c2C)nnn1Cc1ccccc1
cytotoxicity at 10 µM: -11.3%

CS(=O)(=O)c1ccc2c(c1)N(C(=O)c1cccc(F)c1)CCC2
cytotoxicity at 10 µM: 8.05%

CC(=O)NCC(=O)N1CCN(C)c2ncccc2C1
cytotoxicity at 10 µM: -113%

Cc1ncccc1OC1(C(=O)NCc2noc(C(C)C)n2)CCNCC1
cytotoxicity at 10 µM: 5.68%

O=C(CSCc1ccncc1)NCC1CCN(C2CC2)C1 (stereo not given)
cytotoxicity at 10 µM: 0.224%

O=C(CN1CCOCS1(=O)=O)NCc1ccccc1
cytotoxicity at 10 µM: 1.09%

CC(C)(O)CCc1ccc(C(=O)NCCC2CCOC2)cc1 (stereo not given)
cytotoxicity at 10 µM: 0.824%

CC1CCN(C(=O)c2cn(-c3cc(N4CCSCC4)ncn3)cn2)CC1
cytotoxicity at 10 µM: -3.75%

Cn1cc(C(=O)N2CC[C@@H]3[C@@H]2CCN3c2ccccn2)cn1
cytotoxicity at 10 µM: -0.0807%

Cc1cc(C(=O)NCc2ccc(F)cc2)nc(C2CCCN2C)n1 (stereo not given)
cytotoxicity at 10 µM: -28.7%

N#Cc1cccc(NC(=O)C2CCCN2c2nccs2)c1 (stereo not given)
cytotoxicity at 10 µM: -5.28%

CCc1nnc(CN2CCCN(C(=O)c3ccccn3)CC2)o1
cytotoxicity at 10 µM: -5.56%

Cc1nc(CCNC(=O)NCC(c2ccco2)N(C)C)cs1 (stereo not given)
cytotoxicity at 10 µM: 7.26%

N#Cc1ccc(CN2CCCC2Cn2cccn2)cc1 (stereo not given)
cytotoxicity at 10 µM: -2.96%

CCS(=O)(=O)N1Cc2cncn2CC(C(=O)NCC2CC2)C1 (stereo not given)
cytotoxicity at 10 µM: -97.6%

Cc1cc(CN2CCCn3nc(CCC(=O)O)cc3C2)ccc1F
cytotoxicity at 10 µM: 2.28%

CCC(=O)N1CCC(c2cncc(Oc3cccnc3)n2)CC1
cytotoxicity at 10 µM: -4.69%

COCc1cc(C[C@@H]2CC[C@H](O)[C@@H](CN(CC(C)C)CC(C)C)O2)no1
cytotoxicity at 10 µM: 0.169%

CCOCCN1CCC(c2cncc(C)n2)CC1
cytotoxicity at 10 µM: -2.58%

Cc1cc(C)cc(C2(C(=O)N3CCCC(n4cncn4)C3)CC2)c1 (stereo not given)
cytotoxicity at 10 µM: -3%

CCc1ocnc1C(=O)N1CCC2(CC1)OCC(C)O2 (stereo not given)
cytotoxicity at 10 µM: 4.44%

CC(NC(=O)NCC1(c2ccc(F)cc2)CCCC1)c1nncn1C (stereo not given)
cytotoxicity at 10 µM: -6.27%

COc1cc(C)nc(N2CCN(C(=O)c3cc(Cl)c[nH]3)CC2)n1
cytotoxicity at 10 µM: 7.32%

CCN(C(=O)CN1CCCN(c2nc(C)ns2)CC1)C1CC1
cytotoxicity at 10 µM: -4.08%

COC(=O)C(NC(=O)c1cc(C)ccc1C)c1cccnc1 (stereo not given)
cytotoxicity at 10 µM: -39.7%

CCc1cnc(N)nc1NCCCN1CCCCC1CO (stereo not given)
cytotoxicity at 10 µM: -0.0414%

c1ccc(Cc2noc(-c3ccc(NCC4COCCO4)nc3)n2)cc1 (stereo not given)
cytotoxicity at 10 µM: 6.42%

CCOc1ncccc1CNC(=O)Nc1ccccc1
cytotoxicity at 10 µM: -4.87%

O=C(CCNCc1cccc(O)c1)N1CCc2sccc2C1
cytotoxicity at 10 µM: 16%

CN1CC2(CCN(CCCOCc3ccccc3)CC2)OC1=O
cytotoxicity at 10 µM: 3.12%

O=C(c1cc(C2CC2)on1)N1C[C@H]2CC[C@](O)(c3ccc(F)cc3)[C@H]2C1
cytotoxicity at 10 µM: 3.94%

Cc1nc(C2CCCN(C(=O)c3ccc(Cn4cccn4)o3)C2)no1 (stereo not given)
cytotoxicity at 10 µM: -6.38%

Cc1[nH]c2c(F)cccc2c1CC(=O)NCCCc1csc(N)n1
cytotoxicity at 10 µM: -3.57%

Cc1cc(C)cc(C(=O)NCCCC2(C3OCCO3)CCOCC2)c1
cytotoxicity at 10 µM: 9.4%

COc1ccc(CN(C)[C@@H]2CN(C(=O)c3ccccc3)C[C@H]2O)cc1
cytotoxicity at 10 µM: -2.64%

CCc1ccccc1NC(=O)NCc1nnc(SC)n1C
cytotoxicity at 10 µM: 3.73%

CO[C@H]1C[C@@H](O)C12CCN(C(=O)c1cccc(CCC(C)(C)O)c1)CC2
cytotoxicity at 10 µM: 2.74%

CCN1CCn2c(C)cnc2C12CCN(C(=O)NCC(C)C)CC2
cytotoxicity at 10 µM: -1.07%

CC(C)Cc1nnc2sc(-c3cc(C(C)C)n[nH]3)nn12
cytotoxicity at 10 µM: 8.08%

CCn1ncc(S(=O)(=O)N[C@@H]2CC[C@@H](n3ccnc3C)[C@@H]2O)c1C
cytotoxicity at 10 µM: 3.65%

O=C(NC1CCCCNC1=O)c1cc2ccccc2[nH]c1=O (stereo not given)
cytotoxicity at 10 µM: -6.08%

Fc1cccc(N2CCOC3(CCCN(c4nncs4)C3)C2)c1 (stereo not given)
cytotoxicity at 10 µM: 4%

Cc1noc(C)c1CN1C[C@@H](C(=O)O)[C@H](c2ccccn2)C1
cytotoxicity at 10 µM: -6.9%

CC(C)CNC(=O)c1cccc(Oc2ccc3nncn3n2)c1
cytotoxicity at 10 µM: -1.95%

Cc1noc(C)c1-c1cc(CC2CCN(C(=O)c3cc[nH]n3)C2)ncn1 (stereo not given)
cytotoxicity at 10 µM: -13.4%

O=C(NC(C(=O)Nc1cc[nH]n1)c1ccccc1)C1CCC1 (stereo not given)
cytotoxicity at 10 µM: -17.5%

CC(C)COC[C@H]1CC[C@H]2[C@H](CCN2C(=O)c2ccncc2F)O1
cytotoxicity at 10 µM: -0.171%

COCc1cnc2n1CCN(C(=O)c1ccc3ccccc3n1)C2C (stereo not given)
cytotoxicity at 10 µM: -112%

O=C(Cc1ccc2c(c1)OCCO2)NCCc1nnc2n1CCC2
cytotoxicity at 10 µM: -9.78%

Cc1cncc(C2CCN(C(=O)c3ccc(-n4cccn4)nc3)CC2)n1
cytotoxicity at 10 µM: -0.701%

Cc1cc(F)ccc1OC1(C(=O)O)CCN(Cc2cccnc2N)CC1
cytotoxicity at 10 µM: -1.83%

COC(=O)c1cccnc1N1CCC(Oc2cccc(F)c2)CC1
cytotoxicity at 10 µM: 3.31%

O=C(COCCOc1ccccc1)Nc1ccnn1CC1CCOC1 (stereo not given)
cytotoxicity at 10 µM: 1.88%

Cc1cc(CNC2CCc3nc(C(C)C)nn3C2)on1 (stereo not given)
cytotoxicity at 10 µM: 7.61%

NC(=O)Cc1ccc(NC(=O)C2CCOCC2)cc1
cytotoxicity at 10 µM: -1.2%

O=C(c1cccc(-c2ncc[nH]2)c1)N1CCC(N2CCCC(O)C2)CC1 (stereo not given)
cytotoxicity at 10 µM: 6.42%

CC(C)=CCCC1(C)C=Cc2c(cc(C)n(CC(=O)O)c2=O)O1 (stereo not given)
cytotoxicity at 10 µM: -2.72%

OCCN1CCN(Cc2cc3c(cc2Br)OCCO3)CC1
cytotoxicity at 10 µM: 7.59%

CS(=O)(=O)NC1CCCN(C(=O)NCc2cc[nH]n2)C1 (stereo not given)
cytotoxicity at 10 µM: 4.14%

CCN1CC[C@@]2(C(=O)N3CCOCC3)CCN(C(=O)CC(C)C)CC[C@@H]12
cytotoxicity at 10 µM: 3.56%

CCc1nnc2n1CCN(CC(=O)N(CC)C1=CCCCC1)C2
cytotoxicity at 10 µM: -0.0192%

CN(Cc1ccco1)[C@@H]1CN(Cc2cccs2)C[C@@H]2CCCO[C@@H]21
cytotoxicity at 10 µM: 3.65%

Cc1ccc(C(=O)N2CCCn3nc(CCC(=O)O)cc3C2)cc1Cl
cytotoxicity at 10 µM: -3.49%

CC(C)(C)n1cc(CNc2ccc(CNS(C)(=O)=O)cc2)cn1
cytotoxicity at 10 µM: 16.1%

CCc1nc(-c2noc3ccc(C(=O)NCCN(C)C)cc23)co1
cytotoxicity at 10 µM: -150%

COc1ccc2c(c1)CC(C1CCOCC1)N(C(=O)c1ccnn1C)C2 (stereo not given)
cytotoxicity at 10 µM: -0.516%

Cc1ncc(Cl)c(C(=O)N2CC(=O)N(C)c3ccccc32)n1
cytotoxicity at 10 µM: 5.35%

CS(=O)(=O)N1Cc2nc(C(=O)NCc3ccccc3)oc2C1
cytotoxicity at 10 µM: -3.46%

CC(C)NC(=O)[C@H]1C[C@H]2OCC[C@H]2N(Cc2ccc3ccccc3n2)C1
cytotoxicity at 10 µM: -56.3%

CCCN(C)c1ccc(C(=O)NCc2ccnc(C)n2)cc1
cytotoxicity at 10 µM: 6.6%
